Measured values pooled from the literature.
Lines come from different studies, so protocols differ.
Effect on: cell growth or viability

SMILES	cell line	test	conditions	IC50
Cc1ccc2nc(-c3ccc([N+](=O)[O-])cc3)[nH]c2c1	MDA-MB-231	MTT	48 h	17.6 µM
COC(=O)CN=c1scc(-c2ccccc2)n1-c1ccc(OC)cc1	SiHa	MTT	72 h	2.32 µM
COc1ccnc(-c2cc(OC)ccn2)c1	BEL-7404	MTT	48 h	> 50 µM
COC(=O)/C=C/C=C/c1ccc2c(c1)OCO2	MRC5	SRB		250 µM
COc1cc(C)cc2oc(-c3ccc(Br)cc3)cc(=O)c12	HS27	MTT	24 h	> 200 µM
Nc1ccn([C@@H]2O[C@H](CO)[C@@H](O)C2(F)F)c(=O)n1	Panc 04.03	MTT	72 h	0.19 µM
Cl.Oc1cccc2c1[nH]c1c(C3=CC4(O)CC/C=C\CCCCN5CCC3C3(CC6/C=C\CCCCN6C43)C5)nccc12 (single isomer, unassigned; (+))	LLC-PK11	neutral red	48 h	1.85 µg/mL
COc1cc(C)cc2oc(-c3ccccc3)cc(=O)c12	HS27	MTT	24 h	> 200 µM
COc1ccc(C(=O)O[C@@H]2CN3Cc4c(cc5c(c4OC)OCO5)[C@@]24C=C[C@H](OC)C[C@@H]34)cc1OC	MRC5	WST-1		6.1 µM
COC(=O)CN=c1scc(-c2ccccc2)n1-c1ccccc1OC	SiHa	MTT	72 h	4.2 µM
Cc1ccc2nc(-c3cccc(O)c3)[nH]c2c1	MDA-MB-231	MTT	48 h	> 100 µM
Clc1ccnc2c1ccc1c(Cl)ccnc12	BEL-7404	MTT	48 h	> 50 µM
O=C(Nc1ccc2[nH]nc(-c3ccncc3)c2c1)[C@@H]1CCN(CC(=O)N2CCN(c3ccc(-c4ncccn4)cc3)CC2)C1	A-375	resazurin	96 h	0.037 µM
COc1cc(C)c(-c2c(C)cc(OC)c3c(=O)cc(-c4ccc(C(F)(F)F)cc4)oc23)c2oc(-c3ccc(C(F)(F)F)cc3)cc(=O)c12	HS27	MTT	24 h	> 200 µM
COC(=O)CN=c1scc(-c2ccccc2)n1-c1ccccc1C	Panc 04.03	MTT	72 h	> 100 µM
Cc1ccc2nc(-c3ccc(F)cc3)n(Cc3ccccc3)c2c1	MDA-MB-231	MTT		28.5 µM
COc1cc(C)cc2oc(-c3ccccc3Br)cc(=O)c12	HS27	MTT		130 µM
C/C=C(/C)C(=O)OC[C@H]1[C@@H](Cc2ccc(C(F)(F)F)cc2)CO[C@@H]1c1ccccc1	rat VSMC	resazurin	48 h	4.2 µM
CC(=O)c1ccc(/N=N/c2cc(/C=C/C(=O)O)ccc2O)cc1	A-375	MTT		> 50 µM
C/C=C(/C)C(=O)OC[C@H]1[C@@H](Cc2ccc(F)cc2)CO[C@@H]1c1ccc(F)cc1	rat VSMC	resazurin	48 h	4.7 µM

SMILES	cell line	test	conditions	IC50
COC(=O)CN=c1scc(-c2ccccc2)n1-c1ccc(C)cc1	SiHa	MTT	72 h	6.17 µM
COc1cc(C)cc2oc(-c3ccc(C(F)(F)F)cc3)cc(=O)c12	HS27	MTT	24 h	> 200 µM
CC(=O)c1cccc(/N=N/c2cc(/C=C/C(=O)O)ccc2O)c1	A-375	MTT		> 50 µM
Oc1c(I)cc(Cl)c2cccnc12	BEL-7404	MTT	48 h	65.1 µM
COc1cc(C)c(-c2c(C)cc(OC)c3c(=O)cc(-c4ccccc4Br)oc23)c2oc(-c3ccccc3Br)cc(=O)c12	HS27	MTT	24 h	> 200 µM
COC(=O)CN=c1scc(-c2ccccc2)n1-c1ccccc1[N+](=O)[O-]	SiHa	MTT	72 h	6.78 µM
c1ccc2c(-c3nc4ccccc4[nH]3)c3ccccc3cc2c1	MDA-MB-231	MTT	48 h	8.4 µM
Nc1ncc(-c2cnn(C3CCNCC3)c2)cc1-c1nnc(CC2CC2)o1	CMK	trypan blue	72 h	0.653 µM
Cc1ccc2nc(-c3ccncc3)[nH]c2c1	MDA-MB-231	MTT	48 h	74.6 µM
COc1cc(OC)c2c(=O)cc(-c3cccc(Br)c3)oc2c1	HS27	MTT	24 h	128 µM
COc1cccc2c1C(=O)c1c(O)c3c(c(O)c1C2=O)C[C@@](O)(C(=O)CO)C[C@@H]3O[C@H]1C[C@H](N)[C@H](O)[C@H](C)O1	LLC-PK11	neutral red	48 h	< 0.55 µg/mL
Cc1ccc2nc(-c3cccc([N+](=O)[O-])c3)[nH]c2c1	MDA-MB-231	MTT	48 h	> 100 µM
Cc1ccc2c(Cl)cc(Cl)c(O)c2n1	BEL-7404	MTT	48 h	> 100 µM
COc1cc2nccc(Oc3ccc(NC(=O)C4(C(=O)Nc5ccc(F)cc5)CC4)cc3)c2cc1OC	CMK	trypan blue	72 h	> 5.91 µM
COc1cc(OC)c2c(=O)cc(-c3ccc(N(C)C)cc3)oc2c1-c1c(OC)cc(OC)c2c(=O)cc(-c3ccc(N(C)C)cc3)oc12	HS27	MTT	24 h	> 200 µM
Clc1ccc(-c2nc3ccccc3n2Cc2ccccc2)cc1Cl	MDA-MB-231	MTT		52.5 µM
COc1ccc(C[C@H]2CO[C@H](c3ccc(OC)c(OC)c3)[C@H]2COC(=O)C=C(C)C)cc1OC	rat VSMC	resazurin	48 h	34.3 µM
O=[N+]([O-])c1ccc(-c2nc3ccccc3n2Cc2ccccc2)cc1	MDA-MB-231	MTT		8.32 µM
Oc1ccc(Nc2nc(-c3ccc(Cl)cc3)cs2)cc1	FF2441	MTS	48 h	> 100 µM
